Data published in ChEMBL document CHEMBL1157704, “Potent activity against K562 cells by polyamide-seco-CBI conjugates targeting histone H4 genes” (Bioorg Med Chem, 2010).
The source made the active and inactive calls. The calls are words filed in the database; no cut-off is given here.

Columns and labels:
[1] = system: K562; assay: Downregulation of histone H4C mRNA expression in human K562 cells at 250 nM after 48 hrs by real-time PCR analysis; assay type: functional
In short: (§1)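 Treated K562 cells were assayed by one-step real-time RT-PCR. Reverse transcription ran 50 °C for 10 min, then hot-start polymerase activation at 95 °C for 15 min. Cycling was 45 cycles of 95 °C 15 s, 55 °C 30 s and 72 °C 30 s. Levels were normalized to GAPDH mRNA; error shown as standard deviation.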

[2] = system: K562; assay: Downregulation of histone H4E mRNA expression in human K562 cells at 250 nM after 48 hrs by real-time PCR analysis; assay type: functional, cell-based; in short: as §1
[3] = system: K562; assay: Cell cycle arrest in human K562 cells assessed as increase in accumulation at G2/M phase at 250 nM after 48 hrs propidium iodide staining-based FACS analysis; assay type: functional
In short: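 K562 cells (ATCC, b3a2 Bcr-Abl) exposed to polyamide in culture medium and pelleted at 200g for 5 min. Pellets resuspended in PBS, fixed in prechilled 70% ethanol and stained with propidium iodide (50 µg/mL). DNA content read by flow cytometry as G0–G1, S and G2–M fractions; sub-2C DNA taken as fragmentation/apoptosis.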

[4] = system: K562; assay: Induction of apoptosis in human K562 cells assessed as viable cells at 250 nM after 48 hrs by annexin-V FITC and propidium iodide staining-based FACS analysis; assay type: functional; conditions: K562, 48 h, read-out: Activity
In short: (§2)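 Treated K562 cells […] stained with Annexin V-FITC/propidium iodide. Apoptosis was scored by two-dimensional flow cytometry at a core FACS facility.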

[5] = system: K562; assay: Induction of apoptosis in human K562 cells assessed as early apoptotic cells at 250 nM after 48 hrs by annexin-V FITC and propidium iodide staining-based FACS analysis; assay type: functional; in short: as §2
[6] = system: K562; assay: Induction of apoptosis in human K562 cells assessed as late apoptotic cells at 250 nM after 48 hrs by annexin-V FITC and propidium iodide staining-based FACS analysis; assay type: functional; in short: as §2
[7] = system: K562; assay: Induction of apoptosis in human K562 cells assessed as non-viable necrotic cells at 250 nM after 48 hrs by annexin-V FITC and propidium iodide staining-based FACS analysis; assay type: functional; in short: as §2
[8] = system: K562; assay: Cytotoxicity against human K562 cells by MTS assay; assay type: functional, cell-based
In short: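 Proliferation of K562 cells (ATCC, standard culture) was read as mitochondrial conversion of the MTS tetrazolium to formazan, using the CellTiter 96 Aqueous One reagent. EC50 was derived from these readings.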

[9] = system: histone H4c gene fragment DNA (human); assay: Binding affinity to 5'-AGAAAA-3' sequence of 223 bp human histone H4c gene fragment DNA assessed as DNA alkylating activity at 50 to 100 nM after 15 hrs by PAGE

Row | Compound | Activity [9] | Activity [1] | Activity [2] | Activity [3] | viability at 0.25 µM [4] [%] | Activity [5] [%] | Activity [6] [%] | Activity [7] [%] | EC50 [8] [nM]
1 | CN(C)CCCNC(=O)CCNC(=O)c1cc(NC(=O)c2cc(NC(=O)c3cc(NC(=O)c4cc(NC(=O)[C@H](CCNC(=O)CCCc5ccc(N(CCCl)CCCl)cc5)NC(=O)c5nc(NC(=O)CCNC(=O)c6nc(NC(=O)c7nccn7C)cn6C)cn5C)cn4C)cn3C)cn2C)cn1C |  | inactive | inactive | Active | 83.4 | 6.37 | 8.88 | 1.39 | 
2 | CC(=O)Nc1cn(C)c(C(=O)Nc2cc(C(=O)Nc3cn(C)c(C(=O)Nc4cc(C(=O)NCCCC(=O)Nc5cn(C)c(C(=O)Nc6cc(C(=O)Nc7ccc8[nH]c(C(=O)N9CC(CCl)c%10c9cc(O)c9ccccc%109)cc8c7)n(C)c6)n5)n(C)c4)n3)n(C)c2)n1 (centres undefined) | Active |  |  |  |  |  |  |  | 33
3 | CN(C)CCCNC(=O)CCNC(=O)c1cc(NC(=O)c2cc(NC(=O)c3cc(NC(=O)c4nc(NC(=O)[C@@H](CCNC(=O)CCCc5ccc(N(CCCl)CCCl)cc5)NC(=O)c5cc(NC(=O)c6cc(NC(=O)CCNC(=O)c7nccn7C)cn6C)cn5C)cn4C)cn3C)cn2C)cn1C |  | 81% | Active | Active | 76.8 | 10.4 | 9.12 | 3.69 | 81
4 | CN(C)CCCNC(=O)CCNC(=O)c1cc(NC(=O)c2cc(NC(=O)c3cc(NC(=O)c4cc(NC(=O)[C@@H](CCNC(=O)CCCc5ccc(N(CCCl)CCCl)cc5)NC(=O)c5nc(NC(=O)CCNC(=O)c6nc(NC(=O)c7nccn7C)cn6C)cn5C)cn4C)cn3C)cn2C)cn1C |  | 52% | Active | Active | 78.1 | 10.3 | 10.6 | 1.1 | 300

Continued, in another order:

Row | Activity [9] | Compound | Activity [1] | Activity [2] | Activity [3] | viability at 0.25 µM [4] [%] | Activity [5] [%] | Activity [6] [%] | Activity [7] [%] | EC50 [8] [nM]
5 | Active | CC(=O)Nc1cc(C(=O)Nc2cc(C(=O)NCCC(=O)N[C@@H](CCNC(=O)c3cc(NC(=O)c4nc(NC(=O)c5cc(NC(=O)c6nc(NC(C)=O)cn6C)cn5C)cn4C)cn3C)C(=O)Nc3cn(C)c(C(=O)Nc4cc(C(=O)Nc5ccc6[nH]c(C(=O)N7CC(CCl)c8c7cc(O)c7ccccc87)cc6c5)n(C)c4)n3)n(C)c2)n(C)c1 (some centres undefined) |  |  |  |  |  |  |  | 17
6 | Active | CC(=O)Nc1cc(C(=O)Nc2cc(C(=O)NCCC(=O)N[C@@H](CCNC(=O)c3cc(NC(=O)c4nc(NC(=O)CCNC(=O)c5nc(NC(C)=O)cn5C)cn4C)cn3C)C(=O)Nc3cn(C)c(C(=O)Nc4cc(C(=O)Nc5ccc6[nH]c(C(=O)N7CC(CCl)c8c7cc(O)c7ccccc87)cc6c5)n(C)c4)n3)n(C)c2)n(C)c1 (some centres undefined) |  |  |  |  |  |  |  | 38
